An excerpt weighted towards active compounds, which were near 2.8% of everything screened.
DENV2 CPE: DENV2-induced cell death inhibition. CPE inhibition, % at 9.99 µM. AID 651640. DENV2-infected cells, cytopathic effect rescue, plate reader. actives 1.7% (n = 350,000); in the data active = CPE inhibition above about 20%, passing the limit was not always enough; inconclusive = no clear call, values can overlap the other calls; tested in BHK-21 cells;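 also: 0% = median of neutral control wells and 100% = median of positive control wells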
SIRT5 inh: inhibitors of human sirtuin-5 desuccinylase; Purified SirT5, succinyl-peptide AMC, trypsin-coupled fluorescence; inhibition, % at 15 µM; actives 1.1% (n = 330,000); AID 652115; in the data active = inhibition above about 15%; inconclusive = no clear call, values can overlap the other calls
Target sequence (Q9NXA8 whole entry, looked up): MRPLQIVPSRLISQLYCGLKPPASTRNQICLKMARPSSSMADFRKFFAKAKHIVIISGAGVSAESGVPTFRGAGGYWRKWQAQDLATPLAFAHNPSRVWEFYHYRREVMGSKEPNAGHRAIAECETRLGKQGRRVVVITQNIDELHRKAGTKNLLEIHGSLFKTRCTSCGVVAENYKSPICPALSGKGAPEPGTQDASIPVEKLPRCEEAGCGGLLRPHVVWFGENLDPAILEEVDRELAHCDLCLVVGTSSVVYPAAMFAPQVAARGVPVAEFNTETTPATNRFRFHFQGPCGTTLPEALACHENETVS
E-selectin induc: induces E-selectin expression in human endothelial cells; actives 0.37% (n = 260,000); HUVEC E-selectin immunofluorescence imaging; normalized: neutral wells 0, TNF-alpha wells 100; P16581; AID 686992; activation, % at 7.58 µM;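 active = mean E-selectin-positive cell signal at least 10% of the positive control, reached in at least 60% of replicates, without over 20% cell loss; inconclusive = no rule given, readout overlaps actives, possibly toxicity-flagged; inactive = the rest, including those meeting only one limit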
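assay system = HUVEC, human umbilical vein endothelial cells | input = 3,000 HUVEC seeded per well | medium = EGM-2 growth medium on 0.1% gelatin-coated wells | dosing = one compound dose added by pin transfer | signal = immunofluorescence imaging | read-out basis = % PE-positive cells | control set = TNF-alpha, DMSO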
The depositor's hits bear a star; ? = inconclusive; · = not tested or not shown.

SMILES	DENV2 CPE	SIRT5 inh	E-selectin induc
CC1(C(=O)NS(C)(=O)=O)CCN1C(=O)C/C=C/c1ccccc1 (centres undefined)	61*	0	0
COc1ccc(S(=O)(=O)Nc2ccc3c(c2)C(=O)N([C@H](C)CO)C[C@H](C)[C@@H](CN(C)S(=O)(=O)c2ccc(OC)cc2)OCCCC[C@@H](C)O3)cc1	-7	·	0
CC(C)OC1=CC(=O)OC(c2cccc(Cl)c2)C1 (centres undefined)	31*	-1	0
COc1ccc(C(=O)OCC(=O)Nc2ncc([N+](=O)[O-])s2)cc1OC	0	6	0
O=C(c1cccc(F)c1)N1CC[C@@H]2[C@H]1c1cc(-c3ccccc3)ccc1N[C@@H]2CO	46*	3	1
CCOc1ccc(NC(=O)CSc2ccc3nnc(-c4cccnc4)n3n2)cc1	9	-1	0
CC(=O)NCCCC[C@@H]1NC(=O)[C@@H]2C[C@H](C(=O)NCc3ccc(F)cc3)[C@H](c3ccc(O)cc3)N2C1=O	20*	-1	·
COc1cccc(C(=O)NCc2ccc3c(c2)OCO3)c1	-2	0	4
COc1ccc(S(=O)(=O)Nc2ccc3c(c2)C(=O)N([C@H](C)CO)C[C@@H](C)[C@H](CN(C)S(=O)(=O)c2ccc(F)cc2)OCCCC[C@H](C)O3)cc1	-5	10	0
Cn1nc(C(=O)NNC(=O)c2ccc(Cl)c(S(N)(=O)=O)c2)c2ccccc2c1=O	-2	3	·
O=C(O)C[C@H]1C[C@@H]2c3cc(NC(=O)Cc4ccncc4)ccc3O[C@@H]2[C@@H](CO)O1	90*	2	0
C[C@@H]1CN([C@H](C)CO)C(=O)c2cccc(NC(=O)c3ccncc3)c2O[C@H]1CN(C)Cc1ccc(C(=O)Nc2ccccc2N)cc1	13	6	5
Cc1noc(C)c1S(=O)(=O)N(C)C[C@@H]1Oc2ccc(NC(=O)CCCCCC(=O)Nc3ccccc3N)cc2CC(=O)N([C@H](C)CO)C[C@H]1C	14	·	0
CSC(=NC(C)c1ccccc1)NS(=O)(=O)c1cccs1 (centres undefined)	-2	-2	0
COc1cccc(NC(=O)N2C[C@@H](O)COC[C@@H]3O[C@H](CC(=O)NC4Cc5ccccc5C4)CC[C@H]32)c1	5	0	0
C[C@H]1CN([C@@H](C)CO)C(=O)Cc2cc(NS(=O)(=O)c3ccc(Cl)cc3)ccc2O[C@H]1CN(C)C(=O)NC1CCCCC1	32*	0	-2
COc1ccccc1-c1ccc([C@@H]2[C@@H](CO)N3CCCCN(C(=O)NC4CCCC4)C[C@H]23)cc1	10	0	0
C[C@H](CO)N1C[C@H](C)[C@H](CN(C)CC2CCCCC2)Oc2ccc(NS(C)(=O)=O)cc2C1=O	15	1	0
CO[C@@H]1CN(C)C(=O)c2cc(NS(=O)(=O)c3ccc(C)cc3)ccc2OC[C@H](C)NC[C@@H]1C	12	-1	0
CC(=O)N(C)C[C@H]1Oc2ncc(C#Cc3ccc(F)cc3)cc2C(=O)N([C@H](C)CO)C[C@H]1C	3	-3	1
O=C(COc1ccccc1)Nc1ncn[nH]1	8	30*	0
CO[C@@H]1CN(C)C(=O)c2cc(NC(C)=O)ccc2OC[C@@H](C)N(C(=O)c2cnccn2)C[C@@H]1C	-1	-1	0
CNC(=O)C[C@@H]1CC[C@H]2[C@@H](COc3ccc(NC(=O)c4ccc(C(F)(F)F)cc4)cc3C(=O)N2C)O1	-2	·	0
O=C([C@@H]1[C@@H](CO)[C@@H]2Cn3c(cccc3=O)[C@H]1N2Cc1ccccc1)N1CCCCC1	50*	-3	0
CN(C)CC(=O)Nc1ccc2c(c1)[C@@H]1C[C@H](CC(=O)N3CCc4ccccc4C3)O[C@@H](CO)[C@@H]1O2	-2	-1	0
COc1ccc2c3c([nH]c2c1)[C@@H](CO)N(C(=O)Nc1ccc(F)cc1)CC31CCN(S(C)(=O)=O)CC1	-2	1	0
Cc1ccc(C(C)C)c(OCCNC(=O)c2ccccc2O)c1	45*	-6	0
COc1ccc2c3c([nH]c2c1)[C@@H](CO)N(C(=O)c1ccccn1)CC31CN(C(=O)C2CCC2)C1	-6	3	0
OC[C@H]1[C@H]2c3ccccc3NC[C@H]2N1CC1CCOCC1	21*	-3	0
COc1ccc2c3c([nH]c2c1)[C@H](CO)N(Cc1ccc(Cl)cc1)CC31CN(Cc2ccccc2)C1	8	·	0

High-throughput results as filed in PubChem BioAssay.
